Rows were chosen to be rich in hits. Some 4.6% of all compounds tested hit in one or more screens of this group.
OX1R antag-1: blocks the human orexin 1 receptor. O43613. OX1R-expressing cells, FRET antagonist read-out. inhibition, % at 6.6 µM. actives 1.8% (n = 330,000); in the data active = inhibition mostly above about 38%, no sharp cut-off; inactive = mostly below about 40%;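 also: 0% = agonist challenge alone and 100% = reference antagonist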
Target sequence (O43613 whole entry, looked up): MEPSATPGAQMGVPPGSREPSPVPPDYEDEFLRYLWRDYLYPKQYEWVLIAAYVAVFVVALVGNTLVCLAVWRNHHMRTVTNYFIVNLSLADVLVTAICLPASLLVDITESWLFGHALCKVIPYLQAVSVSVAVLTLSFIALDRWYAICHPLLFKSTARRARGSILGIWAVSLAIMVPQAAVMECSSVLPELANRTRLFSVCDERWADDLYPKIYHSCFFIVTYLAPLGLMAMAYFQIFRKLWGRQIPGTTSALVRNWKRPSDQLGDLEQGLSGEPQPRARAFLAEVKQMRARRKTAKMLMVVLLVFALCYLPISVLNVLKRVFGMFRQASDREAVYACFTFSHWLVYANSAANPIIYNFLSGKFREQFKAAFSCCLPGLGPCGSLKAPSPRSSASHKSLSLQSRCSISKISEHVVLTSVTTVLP
TAAR1 agonist: human TAAR1 agonism. Q96RJ0. CHO RD-HGA16 TAAR1, Fluo-8 calcium fluorescence; vehicle wells 0%, saturating PEA agonist 100%. activation, % at 3 µM. actives 0.99% (n = 360,000);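 active = activation above the mean activation of all test compounds in the run plus 3 SD, cut at about 38% in these data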
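test system = CHO RD-HGA16 cells carrying human TAAR1 plus Gα16 | schedule = 17-24 h seeding, 75 min 37 °C dye, 30 min RT | compound dosing = 3 µM single concentration | control set = DMSO and PEA EC100 | replicates = n 1 | signal = Fluo-8 fluorescence, 5 s baseline then 140 s kinetic read | measure = percent activation vs PEA EC100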
CHO parental Ca: signal in parental CHO cells, OX1R antagonist counter-screen; actives 0.63% (n = 330,000); parental CHO-K1, ATP-induced calcium, Fluo-8 fluorescence; inhibition, % at 5.6 µM;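 active = inhibition above that plate's mean sample inhibition plus 3 SD, cut at about 26% in these data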;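 also: 0% = ATP-challenged DMSO wells and 100% = DMSO wells without ATP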
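Material – parental CHO cells · Reagent – ATP stimulus · Compound – single nominal dose of 5.6 µM per compound · Detection – Fluo-8 fluorescence · Read-out basis – percent inhibition of calcium signal · Controls – ATP-challenged DMSO wells low, unchallenged DMSO wells high · Repeats – no replicates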
TAAR1 antagonist: human TAAR1 antagonism; Q96RJ0; CHO RD-HGA16 TAAR1, Fluo-8 calcium fluorescence, antagonist; inhibition, % at 3 µM; actives 1.5% (n = 360,000);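 active = inhibition above a per-plate cutoff, the mean inhibition of test compounds on that plate plus 3 SD, cut at about 49% in these data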;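 also: 0% = DMSO plus EC80 beta-PEA response and 100% = DMSO alone without agonist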
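System: CHO RD-HGA16 cells bearing hTAAR1. Reagent: EC80 β-phenethylamine stimulus. Schedule: seeding 17-24 h prior, 75-min 37 °C, 30-min RT dye loading. Signal: Fluo-8 intracellular calcium dye fluorescence, real-time kinetic reads. Read-out: % inhibition from peak post-agonist over basal fluorescence ratio. Benchmarks: vehicle wells and EC80 agonist wells. Replicates: n of 1.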
GPR7 antag: antagonists of human GPR7 (neuropeptides B/W receptor 1). inhibition, % at 4.4 µM. actives 1.1% (n = 290,000). P48145. AID 1861. GPR7-expressing cells, fluorescence antagonist assay; in the data active = inhibition above about 16%, passing the limit was not always enough;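 also: cells stimulated with the agonist NPW; 0% = agonist with vehicle and 100% = vehicle without agonist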
OX1R antag-2: antagonists of human orexin 1 receptor. O43613. CHO/OX1R cells, Fluo-8 calcium fluorescence, orexin A. inhibition, % at 5 µM. actives 0.43% (n = 330,000). AID 434989;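 active = inhibition above its plate's threshold, mean inhibition of all tested compounds on the plate plus 3 SD, cut at about 37% in these data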;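 also: 0% = orexin A challenge wells and 100% = SB-334867-A antagonist wells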
* marks the source's active call; other numbers are inactive results; · = no result shown.

SMILES	OX1R antag-1	TAAR1 agonist	CHO parental Ca	TAAR1 antagonist	GPR7 antag	OX1R antag-2
C(=NOCc1ccccc1)c1ccncc1	·	0	·	-20	·	·
COc1cccc(NC2=Nc3cccc4cccc2c34)c1	72*	7	-29	-5	-5	-20
Cc1ccc(C(=O)NC(=S)NNC(=O)c2ccc([N+](=O)[O-])cc2)cc1	9	29	-5	-14	6	-23
O=C(COC(=O)c1cc(S(=O)(=O)Nc2ccccc2Cl)ccc1O)Nc1ccc(F)c(F)c1F	34*	5	-6	10	·	16
CCn1c(CCNC(=O)c2ccc(Cl)c(Cl)c2)nnc1SCCOc1ccc(OC)cc1	41*	3	-26	-7	-2	-7
Nc1nonc1-n1nnc(C(=O)N/N=C/c2cccnc2)c1CSc1ccc(Cl)cc1	47*	20	0	56*	-13	20
O=C1/C(=C\c2c(NCCOCCO)nc3ccccn3c2=O)SC(=S)N1Cc1ccco1	-6	41*	34*	62*	6	37
O=C1CCC(=O)N1c1ccc(S(=O)(=O)Nc2ccc(Br)cc2)cc1	31	13	-9	-15	10	-18
O=C(Nc1cc([N+](=O)[O-])ccc1O)c1cccc(C(=O)Nc2cc([N+](=O)[O-])ccc2O)c1	8	8	-5	-6	-16	-4
CCCC(=O)OCCNc1cc(Sc2nc3ccccc3[nH]2)c2nonc2c1[N+](=O)[O-]	65*	0	38*	28	25*	13
CCC1(c2ccc(F)cc2)NC(=O)N(CC(=O)Nc2ccc(N3CCCCC3)cc2)C1=O (centres undefined)	-10	60*	1	19	·	-12
Cc1cccc(Nc2ncccc2C(=O)NCc2cccs2)c1C	4	38*	-3	29	2	-21
N#CC(Cc1cccs1)c1nc2ccccc2[nH]1 (centres undefined)	·	1	·	-3	·	·
COc1cccc(COC(=O)Nc2ccccc2)c1OC	·	-1	·	-14	·	·
Cc1ccccc1Nc1nc(N)nc(CSc2nc3ccccc3c(=O)n2C)n1	2	13	-16	59*	0	-28
Brc1ccc(Nc2nc(-c3cccnc3)cs2)cc1	59	-1	17	14	-1	-26
Cc1c(OC(C)C(=O)NCc2ccccn2)ccc2c3c(c(=O)oc12)CCCC3 (centres undefined)	24	8	-29	-8	-2	-14
Cn1ncc2c(O/N=C(\N)c3ccc(C(F)(F)F)cc3)ncnc21	48*	2	-16	-9	2	-24
N/C(=N\OC(=O)c1ccc([N+](=O)[O-])cc1Cl)c1ccccn1	54*	1	-16	-24	-6	-28
C#CCNC(=O)C[C@H]1C[C@@]2(C(=O)OC)C(=C[C@H](C(C)(C)C)O[C@@H]2C)N(CCCCCCCC)C1=O	·	-2	·	-76	·	·
COc1ccc(C2/C=C\CN(C(=O)Nc3ccc(C(F)(F)F)cc3)CC(=O)N2Cc2ccc(F)cc2)cc1 (centres undefined)	33	·	60*	·	·	9
Cc1nnc(NC(=O)C2c3ccccc3Oc3ccccc32)s1	5	18	-9	-19	-7	-25
N#Cc1cc(Oc2cccc3cccnc23)c(-n2nnc3ccccc32)cc1C#N	18	3	22	4	-12	46*
Cc1cccc(NS(=O)(=O)c2cc3c(cc2C)n(C)c(=O)c(=O)n3C)c1	5	3	-2	4	-20	-9
COc1cc(NC(=O)C[n+]2ccc(C(=O)c3ccccc3)cc2)cc(OC)c1	43*	-3	0	5	·	5
O=C(NN1C(=O)NC2(CCCCC2)C1=O)c1ccc(Cl)c(Cl)c1	-4	3	-3	1	·	-14
CCc1nnc(SCC(=O)Nc2ccc3ccccc3c2)n1N	3	2	-18	-3	·	-8
CCOC(=O)c1nn(-c2ccccc2)cc1O	-6	-1	-6	-2	-4	-3
CC(O)[C@H]1CC[C@H]2[C@@H]3CC[C@H]4C[C@H](O)CC[C@]4(C)[C@H]3[C@H](O)C[C@]12C (some centres undefined)	13	14	-11	1	·	3
O=C(Nc1ccccc1)C1C2CCC3C(CCC21)C3(Cl)Cl (centres undefined)	40	4	-17	-4	7	-4

From PubChem BioAssay
